# The full list was thinned out, with hits kept by preference.
# Tb MetRS inh – Trypanosoma brucei MetRS inhibition | purified T. brucei MetRS, ATP depletion, Kinase-Glo luminescence | hit rate 0.4% among 360,000 | inhibition, % at 11.9 µM;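 active means inhibition above a per-plate cutoff of the control wells' mean inhibition plus 3 SD, cut at about 5.5% in these data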
#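 Dosing: 11.9 µM compound single dose, 0.9% DMSO; Assay system: purified T. brucei MetRS enzyme; Measured by: Kinase-Glo luciferase luminescence reporting remaining unconsumed ATP; Schedule: 15 min plus 2 h at 25 °C.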
# CHOP inh – blocks CHOP induction under ER stress; CHO-K1 CHOP-promoter luciferase, tunicamycin-induced, 15-18 h; inhibition, % at 10 µM; hit rate 3.8% among 220,000; AID 2732;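 active means compounds that reduced the stress-induced luciferase reporter signal by more than about 70% of percent inhibition, limit read from the data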
# XBP1 UPR activ – adaptive UPR (XBP1) activation; CHO-XBP1 luciferase reporter, IRE1-XBP1 UPR activation, luminescence; percent of tunicamycin response, DMSO as zero; activation, % at 20 µM; hit rate 0.33% among 330,000; AID 463104;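 active means versus positive control, 20 µM dose yields 30% or more activation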
#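 Material: CHO cell line with stable XBP1 luciferase reporter; schedule: 16-18 h cell attachment at 37 °C, then 6 h compound exposure; signal: glow luminescence from Steady-Glo reagent; medium: serum-containing F12 medium, 10% FBS; benchmarks: tunicamycin 10 µg/mL and vehicle-only wells; read-out: percent activation relative to tunicamycin reference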
# V-ATPase pHluor – regulators of yeast V-ATPase proton transport. S. cerevisiae, pHLuorin cytosolic pH fluorescence. response, % at 10 µM. hit rate 0.37% among 350,000. AID 504577; in the data active means response mostly above about 7.3%, no sharp cut-off; inactive means mostly below about 5.4%; further: actives read high
# UPR CHOP act – apoptotic UPR (CHOP) activation. CHO-CHOP luciferase reporter, luminescence; percent of tunicamycin response over DMSO baseline. hit rate 0.34% among 330,000. activation, % at 10 µM;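 active means at 10 µM dose, activation of 40% or more, normalized to positive control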
#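 assay system = CHO CHOP reporter cells | amount = 500 CHO-CHOP cells per well | buffer or medium = F12 with 10% FBS | incubation = 16-18 h cell attachment, then 6 h compound exposure, 37 °C | detection = luminescence read with Steady-Glo | read-out = percent activation relative to tunicamycin control | controls = tunicamycin high control, DMSO low control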
# Numbers stand for hits; - = inactive; . = no result shown.
SMILES,Tb MetRS inh,CHOP inh,XBP1 UPR activ,V-ATPase pHluor,UPR CHOP act
CCC(C)(C)NC(=O)C(OC(=O)c1cc2sccc2n1C)c1ccc(OC)cc1 (stereo not drawn),-,79,-,-,-
CC1(C)CC(=O)C(=Cc2cn(CCC#N)nc2-c2ccc(Cl)cc2)C(=O)C1,-,-,-,-,-
N#CC(C#N)=C(Nc1ccc(F)cc1)SCc1cccc(Br)c1,-,71,.,-,.
Nc1nnc2cc(Br)ccc2n1,-,.,.,-,.
O=C(/C=C/c1ccc2ccccc2n1)N1CCN(S(=O)(=O)c2ccccc2F)CC1,-,70,-,-,-
COc1ccc(C(C)=O)c(OCC(=O)NCCC2=CCCCC2)c1,-,.,.,-,.
CCCCCc1ccc(-c2ccc(=O)[nH]n2)cc1,-,93,-,-,-
CCN(CCCNc1cc2c(c(N)c1S(=O)(=O)O)C(=O)c1ccccc1C2=O)c1ccccc1,-,.,.,-,.
NC1=NC(=Nc2cccc(S(=O)(=O)N3CCOCC3)c2)c2ccccc21,-,-,-,-,-
COC(=O)c1cccc(-n2nnnc2SCC(=O)Nc2nc3c(s2)CCCC3)c1,-,88,-,24,-
CNC(=O)c1c(NC(=O)c2ccco2)sc2c1CCCC2,-,.,-,-,-
CSc1ccc(/C=N/NC(=O)CNc2cccc3ccccc23)cc1,-,94,-,-,-
CCOC(=O)C1CCCN(C(=O)c2ccc(F)c(C)c2)CC1 (stereo not drawn),-,.,.,.,.
CC(NC(=O)CN1C(=O)NC(Cc2ccccc2)(Cc2ccccc2)C1=O)C12CC3CC(CC(C3)C1)C2 (stereo not drawn),-,84,-,-,-
Cc1ccc(-c2oc3ccccc3c(=O)c2O)cc1,-,72,-,-,-
CCC(=O)c1ccc(N2CCN(C(=O)c3ccc(F)cc3)CC2)c(F)c1,-,-,-,-,-
CCOC(=O)c1cc2nc(Nc3ccc(OC)cc3)sc2s1,-,70,-,-,-
O=C(N/N=C/c1ccc(Br)cc1)c1ccc(NC(=O)c2ccccc2)cc1,-,.,.,-,.
CSc1nc(Cl)cc(Nc2ccc(O)cc2)n1,-,-,-,-,-
CCCCOP(=O)(OCCCC)C(Nc1ccccc1)c1ccc2c(c1)OCO2 (stereo not drawn),-,91,.,-,.
CCCCCC(=O)N1C[C@@H](n2cc(-c3ccc(F)cc3)nn2)[C@H](O)C[C@@H]1c1ccc(OC)cc1,-,.,.,-,.
Cc1ccc(C(=O)c2cccc(N)c2)cc1C,-,79,-,-,-
Cc1cc(C)nc(N2CCCC(C(=O)NCc3cccc(C(F)(F)F)c3)C2)n1 (stereo not drawn),-,82.9,-,-,-
COc1ccccc1Nc1nc(NCc2ccco2)nc(N)c1[N+](=O)[O-],-,-,-,-,-
Cc1cc(=O)c2ccccc2[nH]1,-,-,-,-,-
SMILES,Tb MetRS inh,CHOP inh,XBP1 UPR activ,V-ATPase pHluor,UPR CHOP act
Cc1ccc(-c2csc3ncnc(SCC(=O)Nc4nnc(C)s4)c23)cc1,-,74.2,-,-,-
Cc1cccc(N2CCN(C(=S)Nc3ccc4nc(N5CCOCC5)cc(C)c4c3)CC2C)c1 (stereo not drawn),-,87.9,-,-,-
CC(C)N(C)c1ncnc2c1ncn2[C@H]1CN(Cc2ccc3c(c2)OCO3)C[C@@H](CO)O1,-,.,.,.,.
O=C(O)C(Cc1cccs1)c1cccs1 (stereo not drawn),-,.,.,-,.
C=CCn1nc(C(=O)Nc2ccc(OC)cc2)cc1-c1sc(NC(=O)c2ccccc2)nc1C,-,.,.,.,.
CCCOC(=O)c1ccc(Oc2c(-c3ccc(OC)cc3O)n[nH]c2C)cc1,-,91.4,-,-,-
C#CCn1c(S(=O)(=O)Cc2ccccc2Cl)nc(-c2ccccc2)c1-c1ccccc1,-,80.4,-,-,-
COc1ccc(OC)c(C(=O)CSc2nnc(-c3ccc(OC)c(OC)c3)o2)c1,.,80.4,.,.,.
COc1ccc(OC)c2sc(NC(=O)c3ccc(Br)s3)nc12,-,91,-,-,-
O=S(=O)(NCc1ccccc1)c1ccc(Cl)cc1,-,-,-,-,-
O=C(C1CCC(CNS(=O)(=O)c2cccc3nsnc23)CC1)N1CC=C(c2ccccc2)CC1 (stereo not drawn),-,72.2,-,-,-
Clc1ccc(CSc2ccc(-c3ccccn3)nn2)cc1,-,-,-,-,-
C/C(=N\NC(=O)c1cc(-c2cccc([N+](=O)[O-])c2)n[nH]1)c1ccccc1O,-,94,.,-,.
O=C(c1ccc(Cl)cc1)C(CN1CCCCC1)c1ccccc1 (stereo not drawn),-,.,-,-,203
Cc1ccccc1Cn1c(C)c(C(=O)NCCC#N)sc1=O,-,.,.,.,.
CC(C)C(NC(=O)C(c1ccccc1)c1ccccc1)c1nc2ccccc2[nH]1 (stereo not drawn),-,77,-,-,-
COc1cc(O)cc2c1[C@@H]1Oc3c(ccc(O)c3CC=C(C)C)[C@@H]1CO2,-,.,-,-,-
Cc1cccc(C)c1NC(=O)CSc1nc(C2CC2)nc2ccccc12,-,.,-,-,-
CC(C)(C)NC(=O)CSc1nc2ccccc2n1-c1ccccc1,-,71.2,-,-,-
CCOC(=O)C1=C(C)NC(SCC(=O)Nc2cc(C)on2)=C(C#N)C1c1cccs1 (stereo not drawn),-,-,-,-,-
CCCS(=O)(=O)N1CCc2cc(OC)c(OC)cc2C1,-,-,-,-,-
COCc1cc(C)nc(SCC(=O)Oc2ccccc2)c1C#N,-,-,-,-,-
OC[C@@H]1CN(Cc2ccc(-c3ccccc3)cc2)C[C@H](n2cnc3c(NCc4ccco4)ncnc32)O1,-,.,.,.,.
O=S(=O)(CCc1ccncc1)C1Cc2cccc3cccc1c23 (stereo not drawn),-,-,-,-,-
CCOC(=O)Cn1c(-c2cccnc2)nc(-c2ccccc2)c1-c1ccccc1,-,.,.,-,.
SMILES,Tb MetRS inh,CHOP inh,XBP1 UPR activ,V-ATPase pHluor,UPR CHOP act
Oc1ccccc1CN(Cc1ccco1)CC(O)COCc1ccc(Cl)cc1 (stereo not drawn),-,84,-,-,-
Cc1cc(OCCCC(=O)N2CCCCC2)cc(C)c1Cl,-,82.5,-,-,-
CCN(CC)C(=O)C1=C(C)N(Cc2ccc(F)cc2)C(=O)C(CC(=O)NCCCN(C)C)C1 (stereo not drawn),-,.,.,-,.
O=C(Nc1ccc(Cl)c(Cl)c1)Nc1nnc(CSc2ccccc2)s1,-,77,-,-,-
S=C(NCC1CCCCC1)Nc1ccc(Oc2ccccc2)cc1,-,73,-,-,-
Cc1ccc(NC(=O)CCC(=O)OCC(=O)c2ccc(-c3ccccc3)cc2)cc1,-,85,-,-,-

# Screening results (PubChem BioAssay)
